HDAC3 inhib – HDAC3 deacetylase inhibitors, primary screen, biochemical, fluorescence, cell-free homogeneous; Histone deacetylase 3 (Homo sapiens), O15379; recombinant HDAC3, fluorogenic peptide/trypsin coupled; inhibition, % at 8.3 µM; hit rate 0.15% among 320,000; in the data active = inhibition above about 26%, passing the limit was not always enough; inconclusive = no clear call, values can overlap the other calls
LANA-H2B inh – blockers of LANA interaction with H2A/H2B – biochemical, FP readout, HTS, primary screen. inhibition, % (test concentration not listed). cell-free LANA-H2A/H2B peptide, fluorescence polarization. hit rate 0.6% among 320,000. Protein LANA1 (Human herpesvirus 8 type P (isolate GK18)), Q9QR71; in the data active = inhibition mostly above about 10%, no sharp cut-off; inactive = mostly below about 6.7%
GASC-1 inh – inhibitors of GASC-1 histone demethylase, primary screen, biochemical, fluorescence, DELFIA europium | Lysine-specific demethylase 4C (Homo sapiens), Q9H3R0 | GST-JMJD2C(1-420) H3K9me3 demethylation | inhibition, % at 2.35 µM | hit rate 0.069% among 330,000 | AID 2099, 2009;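 active = more than half of a compound's replicate wells show inhibition beyond 50%, single wells judged on their own value; inconclusive = some, but no more than half, of replicates pass 50% inhibition; inactive = no replicate passes 50% inhibition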;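 also: signal counts dimethyl H3K9 product captured on neutravidin plate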
Pemphigus Ab inh – inhibitors of pemphigus antibody binding to DSG3, primary screen, biochemical, bead-based, flow cytometry, scFv-GFP; DSG3-coupled beads, scFv-anti-DSG3-GFP binding; stronger effect = lower value; binding (percent of control), % at 10 µM; hit rate 0.48% among 310,000; AID 588358, 2011;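 active = binding more than 3 SD below its plate's average and above zero; inconclusive = below that plate limit but binding exactly zero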
Arrestin-AP2 inh – inhibitors of beta-arrestin/AP2 binding, primary screen, biochemical, GPCR trafficking, flow cytometry | beta-arrestin 1 C-terminal peptide binding to AP2 beta2-adaptin appendage (human) | FITC-arrestin peptide / GST-AP2 beads; AP2 beta2 appendage carries R879A mutation | inhibition, % at 10 µM | hit rate 0.31% among 340,000 | AID 504490, 2011;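 active = inhibition above a set limit, near 3 SD of compounds lacking own fluorescence, cut at about 54% in these data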
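Material – AP2 appendage R879A on GSH beads · Buffer or medium – PBS with 0.05% Tween 20 and 0.1% BSA · Probe or stimulus – fluorescein-tagged arrestin peptide at 50 nM final · Incubation – compound with beads 12 min RT, then probe 1 h RT · Detection – high-throughput flow cytometry of beads, ex 488, em 535 nm · Evaluation – percent response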
T cell HTS – modulators of CD8 T cell-vesicle binding, primary screen, mouse 2C CD8+ T cells, flow cytometry; 2C CD8+ T cell-vesicle binding; stronger effect = lower value; response (vesicle binding), % at 7 µM; hit rate 0.068% among 330,000; AID 2052, 2009;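 active = response, share of CD8 T cells binding vesicles, and their 90th percentile fluorescence all below set limits, cut at about 80% in these data, passing the limit was not always enough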;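 also: values below 100% mean blocked vesicle binding to the CD8+ T cells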
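Read-out – percent CD8+ FL2 mean versus row control · System – murine 2C transgenic CD8+ T lymphocytes · Times – 1.5 h cell–vesicle binding at 37 °C, then 20 min icy labelling · Control set – naked vesicles low, QL9 vesicles with vehicle high · Detection – cytometric PE anti-B7-1 and Alexa647 anti-CD8 signals after 1% paraformaldehyde fixation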
Arr AP2 CP1 – inhibitors of arrestin peptide binding to AP2, confirmation, biochemical, cherry pick 1, flow cytometry beads; shares compounds with Arrestin-AP2 inh; GST-AP2 beads, FITC arrestin peptide binding; GST-fused beta2-adaptin appendage, R879A mutant; inhibition, % at 10 µM; hit rate 2% among 1,300;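 active = inhibition above a set limit, roughly 3 SD of non-fluorescent compound noise, cut at about 38% in these data; inactive = inhibition at or below that limit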;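 also: loss of bead fluorescence from 50 nM FITC arrestin peptide bound to appendage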
Target sequence (P63010 whole entry, looked up, the tested form may be a part, one chain of several): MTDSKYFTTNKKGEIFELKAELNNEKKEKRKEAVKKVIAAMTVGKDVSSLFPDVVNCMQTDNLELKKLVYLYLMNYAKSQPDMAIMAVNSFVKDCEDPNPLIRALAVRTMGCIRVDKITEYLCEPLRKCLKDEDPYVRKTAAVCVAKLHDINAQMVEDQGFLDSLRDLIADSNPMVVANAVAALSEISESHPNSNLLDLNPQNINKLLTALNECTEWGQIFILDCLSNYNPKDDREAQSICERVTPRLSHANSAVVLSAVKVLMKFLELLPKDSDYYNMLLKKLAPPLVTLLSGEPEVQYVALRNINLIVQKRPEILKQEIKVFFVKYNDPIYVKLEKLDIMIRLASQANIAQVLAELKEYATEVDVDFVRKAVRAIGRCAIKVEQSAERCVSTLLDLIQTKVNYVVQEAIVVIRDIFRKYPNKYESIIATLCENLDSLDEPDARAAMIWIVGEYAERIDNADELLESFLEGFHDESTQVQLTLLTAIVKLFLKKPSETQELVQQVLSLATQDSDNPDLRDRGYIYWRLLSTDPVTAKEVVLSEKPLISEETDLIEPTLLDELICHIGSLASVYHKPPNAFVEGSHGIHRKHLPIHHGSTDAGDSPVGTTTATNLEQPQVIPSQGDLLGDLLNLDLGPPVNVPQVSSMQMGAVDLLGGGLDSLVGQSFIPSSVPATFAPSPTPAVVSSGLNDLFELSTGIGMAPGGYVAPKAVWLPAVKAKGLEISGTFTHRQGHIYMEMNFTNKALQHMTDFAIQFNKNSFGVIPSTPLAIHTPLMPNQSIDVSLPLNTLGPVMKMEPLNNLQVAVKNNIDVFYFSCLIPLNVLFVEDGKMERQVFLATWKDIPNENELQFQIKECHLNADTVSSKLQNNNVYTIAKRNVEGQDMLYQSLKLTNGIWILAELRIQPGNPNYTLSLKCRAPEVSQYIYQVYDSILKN
GST GSH counter – GST-fluorescein capture on glutathione beads, confirmation, artefact control for arrestin-AP2 inhibitor project, biochemical, cherry pick 1, flow cytometry; shares compounds with Arrestin-AP2 inh; GST-fluorescein binding to GSH beads, fluorescence, counter-screen; inhibition, % at 10 µM; hit rate 2% among 1,300;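 active = inhibition above 50%, about 3 SD of the inhibition seen with non-fluorescent compounds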;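 also: fluorescein maleimide labelled GST captured on 4 micron glutathione beads; higher means more loss of bead fluorescence from quenching or blocked binding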
Each line names hits and unclear results; the compound was inactive in the other large screens (follow-up assays come after a bar, where shown). Only some compounds are listed: those with a hit (about 1.6% of all), similar ones and a draw of the others.

O=C(CCCn1c(=S)[nH]c2ccccc2c1=O)NCCSCc1ccccc1	none
COc1ccc(CN(C)C(=O)c2cc(S(=O)(=O)N3CCOCC3)ccc2N2CCCC2)cc1	none (no result: Pemphigus Ab inh) | Arr AP2 CP1 inactive | GST GSH counter inactive
CC(C)Cc1nnc(NC(=O)C2CCCC2)s1	none
Cc1ccccc1N1C(=O)C2ON(c3ccccc3)C(c3ccco3)C2C1=O (stereo not drawn)	none
O=C(CCCCCNC(=O)c1ccccc1)N/N=C/c1ccc(O)cc1O	Arrestin-AP2 inh 60 | Arr AP2 CP1 inactive | GST GSH counter inactive
N#C/C(=C\c1ccc(F)cc1F)S(=O)(=O)c1ccccn1	none
CCCCCc1nc2sc3c(c2c(=O)n1N)CCC3	Arrestin-AP2 inh 97 | Arr AP2 CP1 inactive | GST GSH counter inactive
Cc1cc(NC(=O)CCC(=O)N(Cc2cccnc2)C(C(=O)NC(C)(C)C)c2ccccc2Cl)no1 (stereo not drawn)	Arrestin-AP2 inh 57 | Arr AP2 CP1 inactive | GST GSH counter inactive
CSCCC(NC(=O)C1CCC(C)CC1)C(=O)OCC(=O)c1ccc(Cl)cc1 (stereo not drawn)	Pemphigus Ab inh 3.8, Arrestin-AP2 inh 106 | Arr AP2 CP1 inactive | GST GSH counter inactive
COC(=O)c1cc(S(=O)(=O)NCC2CCN(Cc3cc(C)ccc3C)CC2)c[nH]1	none (no result: Pemphigus Ab inh)
CCSc1nnc(NC(=O)C2CSC3(C)CCC(=O)N23)s1 (stereo not drawn)	Pemphigus Ab inh inconclusive, Arrestin-AP2 inh 60 | Arr AP2 CP1 inactive | GST GSH counter inactive
Cc1ccc(OCc2cn3cccnc3n2)cc1	Arrestin-AP2 inh 67 | Arr AP2 CP1 inactive | GST GSH counter inactive
O=C(NC1CCCCCC1)c1cc(S(=O)(=O)N2CCOCC2)ccc1N1CCCCC1	none (no result: Pemphigus Ab inh) | Arr AP2 CP1 inactive | GST GSH counter inactive
COc1ccc(Br)cc1CNC(=O)CCNC(=O)Cn1ccc2ccccc2c1=O	Arrestin-AP2 inh 57 | Arr AP2 CP1 inactive | GST GSH counter inactive
O=S(=O)(c1cccc(-c2cn3cccnc3n2)c1)N1CCCCCC1	Arrestin-AP2 inh 61 | Arr AP2 CP1 inactive | GST GSH counter inactive
CN(C)CCCn1c2c(c(SCC(=O)Nc3nccs3)nc1=O)CCC2	none
COCCn1c(SCC(=O)Nc2ccc(NC(C)=O)cc2)nc2c([nH]c3ccccc32)c1=O	none
Cc1cc(O)ccc1N/C=C/c1onc(C)c1[N+](=O)[O-]	Arrestin-AP2 inh 99 | Arr AP2 CP1 inactive | GST GSH counter inactive
CN1C(=O)NC(c2ccc(O)cc2)C2=C1CN(c1cccc3ccccc13)C2=O (stereo not drawn)	none | Arr AP2 CP1 inactive | GST GSH counter inactive
CCCCN(C(=O)C1CC(=O)N(c2ccc3c(c2)OCCO3)C1)c1c(N)n(CCC)c(=O)[nH]c1=O (stereo not drawn)	none (no result: Pemphigus Ab inh)
Cc1cc(C)n2nc(N)c(N=Nc3cccc(Cl)c3)c2n1	Arrestin-AP2 inh 99 | Arr AP2 CP1 inactive | GST GSH counter 62
CN1CCN(CC(=O)Nc2ccc([N+](=O)[O-])cc2Br)CC1	none
O=C(Nc1nc2c(Cl)cccc2s1)C1CC1	none
Cc1ccc(S(=O)(=O)N2CCN(c3c([N+](=O)[O-])cc(C(F)(F)F)cc3[N+](=O)[O-])CC2)cc1	none

Bioassay records as filed in PubChem.
